# A selection: hits, their analogues and other compounds. The true share with any hit is near 2.6%.
# miR-122 sensor: miR-122 Renilla sensor signal increase in Huh7, primary screen, miR-122 inhibitor project, cell-based, single point, plate reader; 340,000 compounds, 0.3% hits; activation (reporter increase), % at 12.5 µM; AID 602342, 2012; Huh7 miR-122 Renilla luciferase sensor, 48 h; neutral wells = 0, positive control = 100;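 active = mean replicate activation score at least 90 and every replicate individually at or above 90; inconclusive = only one of the two criteria met; inactive = neither criterion met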;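 also: higher luciferase means less miR-122 activity so hits act as miR-122 inhibitors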
# ERAP1 inh: human ERAP1 aminopeptidase inhibitors, primary screen, biochemical, single point, plate reader; Endoplasmic reticulum aminopeptidase 1 (Homo sapiens), Q9NZ08; recombinant ERAP1, Leu-AMC fluorescence, 60 min; inhibition, % at 10.7 µM; 340,000 compounds, 0.15% hits; AID 652197, 2013;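 active = mean replicate inhibition of at least 30%, or all replicates individually reaching that 30% level; inactive = mean below 30% and not every replicate reaching it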;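 also: 0% = neutral control wells and 100% = L-leucinethiol positive control wells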
# DENV2 CPE rescue: inhibitors of DENV2 cytopathic effect, primary screen, cell-based, plate reader, single concentration; DENV2-infected cells, cytopathic effect rescue; AID 651640, 2012; 350,000 compounds, 1.7% hits; CPE inhibition, % at 9.99 µM; in the data active = CPE inhibition above about 20%, passing the limit was not always enough; inconclusive = no clear call, values can overlap the other calls; tested in BHK-21 cells;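 also: 0% = median of neutral control wells and 100% = median of positive control wells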
# E-sel inducer: E-selectin induction in HUVECs, primary screen, imaging, HUVEC, immunofluorescence imaging, single point; normalized: neutral wells 0, TNF-alpha wells 100; 260,000 compounds, 0.37% hits; activation, % at 7.58 µM; AID 686992, 2013;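 active = mean E-selectin-positive cell signal at least 10% of the positive control, reached in at least 60% of replicates, without over 20% cell loss; inconclusive = no rule given, readout overlaps actives, possibly toxicity-flagged; inactive = the rest, including those meeting only one limit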
# Target sequence (P16581 whole entry, looked up): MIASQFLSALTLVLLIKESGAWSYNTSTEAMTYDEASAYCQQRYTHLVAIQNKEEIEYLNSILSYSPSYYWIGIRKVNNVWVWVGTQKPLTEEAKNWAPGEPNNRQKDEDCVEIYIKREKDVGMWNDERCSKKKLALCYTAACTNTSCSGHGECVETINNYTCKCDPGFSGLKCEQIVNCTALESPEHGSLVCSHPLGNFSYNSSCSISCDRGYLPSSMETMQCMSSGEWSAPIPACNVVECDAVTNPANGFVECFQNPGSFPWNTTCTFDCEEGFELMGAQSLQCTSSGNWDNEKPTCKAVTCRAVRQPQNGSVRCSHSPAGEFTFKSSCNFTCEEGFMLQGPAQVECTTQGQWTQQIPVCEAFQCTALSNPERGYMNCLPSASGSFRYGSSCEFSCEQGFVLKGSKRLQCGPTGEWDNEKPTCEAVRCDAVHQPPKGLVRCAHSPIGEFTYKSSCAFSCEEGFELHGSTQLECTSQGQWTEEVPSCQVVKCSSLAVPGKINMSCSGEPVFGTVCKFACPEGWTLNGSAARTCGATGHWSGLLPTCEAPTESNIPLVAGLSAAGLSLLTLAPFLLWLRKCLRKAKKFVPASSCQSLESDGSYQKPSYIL
#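 Read-out: % PE-positive cells | Test system: HUVEC | Doses: One compound dose added by pin transfer | Buffer or medium: EGM-2 over gelatin coat | Signal: Immunofluorescence imaging | Benchmarks: TNF-alpha, DMSO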
# INS-1E GSIS act: GLuc luminescence reporter in INS-1E cells, primary screen for activators of glucose-dependent secretion of insulin | 370,000 compounds, 0.61% hits | activation, % at 16.6 µM | INS-1E GLuc reporter insulin secretion, 2-3 h;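 active = lowest replicate activation of at least 40%, so every replicate reaches that level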;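 also: 0% = median of neutral control wells and 100% = median of IBMX positive control wells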
# F508del corr: F508del CFTR correction, initial screen, CFBE line, single point. CFBE cells, YFP halide quenching; stimulated with forskolin plus potentiator P3; % fluorescence drop versus neutral controls. activity (quench increase), % at 7.58 µM. 350,000 compounds, 0.36% hits. AID 720511, 2013;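 active = mean added fluorescence quench of at least 8% versus neutral control, with both replicates also reaching 8%; inconclusive = only one of the mean or replicate conditions met; inactive = mean below 8% and not both replicates reaching 8%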;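 also: cells transiently co-express mutant CFTR-F508del with the halide-sensitive YFP; corrector assay measuring rescue of mutant channel to the surface after 24 h compound exposure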
# Numbers without * were called inactive; ? = inconclusive; / = no result given; ! = repeats disagree; [ ] = dose if it differs, or a comment.
SMILES,miR-122 sensor,ERAP1 inh,DENV2 CPE rescue,E-sel inducer,INS-1E GSIS act,F508del corr
Cc1cccc(S(=O)(=O)N2CC[C@H]3[C@@H](CO)N(C)c4ccc(-c5ccccc5F)cc4[C@H]32)c1,1[16.7 µM],-1,-17,0,-1,2
O=C(COC(=O)c1cc([N+](=O)[O-])ccc1N1CCOCC1)Nc1c(Cl)cccc1Cl,/,2,9,3,-2,11*
CC=Cc1ccc2n(c1=O)C[C@@H]1[C@@H](CO)[C@H](C(=O)NCC(F)(F)F)[C@H]2N1C(=O)C1CC1 (mixture of isomers),13[16.7 µM],0,?,0,17,-2
CC(=O)N(C[C@@H]1N[C@@H](CO)[C@H]1c1ccc(-c2ccc(F)cc2)cc1)C(C)C,30[16.7 µM],-1,3,0,-2,1
CCc1ccc2c(c1)cc(CN(Cc1ccco1)C(C)=O)c1nnnn12,3,-1,-7,/,52*,5
CN1C(=O)N[C@@H]2c3ccccc3O[C@@]1(C)[C@@H]2CO,/,3,20*,/,/,2
Cc1noc(C)c1NC(=O)Nc1ccc2c(c1)C(=O)N([C@@H](C)CO)C[C@@H](C)[C@H](CN(C)CC1CCCCC1)O2,-11[16.7 µM],0,1,2,40,2
C[C@@H]1CN([C@@H](C)CO)C(=O)c2cccc(NC(=O)c3cnccn3)c2O[C@@H]1CN(C)Cc1ccc(C(F)(F)F)cc1,5[16.7 µM],1,22*,/,0,0
C[C@@H]1CN([C@H](C)CO)C(=O)c2cc(C#Cc3ccccc3F)cnc2O[C@H]1CN(C)C(=O)C1CCOCC1,-10[16.7 µM],-2,35*,0,4,-1
O=C(C[C@@H]1CC[C@H](NS(=O)(=O)c2ccc(F)cc2)[C@@H](CO)O1)NCc1ccc(Cl)c(Cl)c1,-3[16.7 µM],0,4,-1,-27,-1
CSCCC(NC(=O)c1ccco1)C(=O)NCC1CCCO1 (stereo not drawn),-2,0,67*,1,8,-1
COC(=O)C[C@H]1CC[C@H]2[C@@H](COc3ccc(NS(C)(=O)=O)cc3C(=O)N2C)O1,/,1,9,0,14,0
COc1ccc(CN(C)C[C@H]2OCCCC[C@@H](C)Oc3ccc(NS(=O)(=O)c4cccs4)cc3C(=O)N([C@@H](C)CO)C[C@@H]2C)cc1,-2[16.7 µM],2,11,0,-16,0
C[C@@H]1CN([C@H](C)CO)C(=O)Cc2cc(NC(=O)Nc3ccc(C(F)(F)F)cc3)ccc2O[C@@H]1CN(C)S(=O)(=O)c1ccc(F)cc1,9[16.7 µM],/,/,-1,1,2
CC(Sc1ncnc2sc(-c3ccccc3)cc12)C(=O)N1CCNC1=O (stereo not drawn),3,0,-2,39*,6,1
COCCNC(=O)C1CC2Cn3c(nc4cc(C)c(C)cc43)C2N1C (stereo not drawn),/,-2,29*,0,5,0
COc1ccc(NC(=O)N(C)C[C@H]2Oc3ccc(NS(C)(=O)=O)cc3CC(=O)N([C@H](C)CO)C[C@@H]2C)cc1,-4[16.7 µM],0,0,0,-1,1
CCO[C@H]1OC(C(=O)N2CCCC2)=C[C@@H](c2ccc3c(c2)OCO3)[C@@H]1CCCO,/,2,-6,/,/,-2
COc1ccccc1N/C(=N/S(=O)(=O)c1ccc(Cl)cc1)c1ccccc1,55,/,/,/,-10,/
C[C@@H](NC(=O)C[C@@H]1C[C@H]2c3cc(NC(=O)CN(C)C)ccc3O[C@H]2[C@@H](CO)O1)c1ccccc1,-2[16.7 µM],0,1,0,13,1
N#C[C@H]1[C@@H](c2ccc(-c3ccccc3F)cc2)[C@H](CO)N1C(=O)C1CC1,/,-1,-2,0,-7,1
Brc1ccc(-c2csc(NNC3=NCCCCC3)n2)cc1,-1,/,/,/,-2,/
C[C@H](CO)N1C[C@H](C)[C@@H](CN(C)S(=O)(=O)c2ccc(F)cc2)Oc2cc(-c3cccc(F)c3)ccc2S1(=O)=O,-4[16.7 µM],3,-5,0,-12,1
Cc1ccccc1CCN1CCCC(CN(C)C(=O)c2ccc3ncccc3c2)C1 (stereo not drawn),-7,-4,1,68*,-3,5
CCOc1ccc(NS(=O)(=O)c2cc(NC(=O)CCNC(=O)c3ccco3)ccc2OC)cc1,/,0,2,0,2,32*
SMILES,miR-122 sensor,ERAP1 inh,DENV2 CPE rescue,E-sel inducer,INS-1E GSIS act,F508del corr
O=C(C[C@@H]1C[C@@H]2c3cc(NC(=O)C4CCOCC4)ccc3O[C@@H]2[C@@H](CO)O1)NCCc1ccccc1,-4[16.7 µM],0,-3,-1,7,-2
O=C(Nc1ccncc1)Nc1ccc(Cl)cc1Cl,-5,-5,71*,4,18,1
C[C@@H]1CN([C@@H](C)CO)C(=O)c2cc(NC(=O)CCCCCC(=O)Nc3ccccc3N)ccc2O[C@@H]1CN(C)C(=O)Nc1ccccc1,-7[16.7 µM],-6,2,0,4,-1
O=C(c1cnccn1)N1CC[C@@H]2[C@@H](CO)Nc3ccc(-c4ccccc4)cc3[C@@H]21,6[16.7 µM],-2,-13,0,3,1
C[C@H](O)C#Cc1cnc2c(c1)C(=O)N([C@H](C)CO)C[C@H](C)[C@@H](CN(C)CC1CCOCC1)O2,5[16.7 µM],1,3,0,3,-1
O=C(O)/C=C/c1ccc([N+](=O)[O-])o1,/,6,-5,/,1,2
COc1ccc(S(=O)(=O)Nc2ccc3c(c2)C(=O)N([C@H](C)CO)C[C@H](C)[C@@H](CN(C)S(=O)(=O)c2ccc(Cl)cc2)OCCCC[C@H](C)O3)cc1,-6[16.7 µM],0,-2,0,-6,0
Cc1oc2c(C)c3oc(=O)c(CCC(=O)NCCN4CCOCC4)c(C)c3cc2c1C,-2,8,29*,/,/,3
CCc1nnc(NC(=O)c2ccc(NS(=O)(=O)c3ccccc3)cc2)s1,212*,/,/,/,/,/
CCOC(=O)c1c(NC(=O)COC(=O)CCNS(=O)(=O)c2ccccc2)sc(C(=O)NC)c1C,7,38*,9,/,-2,2
CS(=O)(=O)c1ccc2nc(N)sc2c1,-5,/,/,/,/,/
COCC(=O)Nc1ccc2c(c1)OC[C@@H](C)N(Cc1cncnc1)C[C@@H](C)[C@H](OC)CN(C)C2=O,/,/,22*,0,23,2
CCn1c(C)nc2cc(S(=O)(=O)C(F)(F)F)ccc21,-4,/,/,/,99*,/
O=C(O)CCN1c2ccccc2Sc2ccccc21,/,-3,-6,0,69*,-5
CCOc1ccccc1-c1nnc(CS(=O)(=O)c2ccccc2)o1,7,0,53*,/,3,2
